# Beta2AR agonist: human beta-2 adrenergic receptor agonism by FAP | 340,000 compounds, 0.43% hits | Am2.2-beta2AR cells, FAP receptor internalization, flow cytometry | response, % (no concentration beside the values) | AID 504454;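 active = response above a set limit, near 3 SD of response in nonfluorescent compounds, cut at about 42% in these data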
# Target sequence (P07550 whole entry, looked up): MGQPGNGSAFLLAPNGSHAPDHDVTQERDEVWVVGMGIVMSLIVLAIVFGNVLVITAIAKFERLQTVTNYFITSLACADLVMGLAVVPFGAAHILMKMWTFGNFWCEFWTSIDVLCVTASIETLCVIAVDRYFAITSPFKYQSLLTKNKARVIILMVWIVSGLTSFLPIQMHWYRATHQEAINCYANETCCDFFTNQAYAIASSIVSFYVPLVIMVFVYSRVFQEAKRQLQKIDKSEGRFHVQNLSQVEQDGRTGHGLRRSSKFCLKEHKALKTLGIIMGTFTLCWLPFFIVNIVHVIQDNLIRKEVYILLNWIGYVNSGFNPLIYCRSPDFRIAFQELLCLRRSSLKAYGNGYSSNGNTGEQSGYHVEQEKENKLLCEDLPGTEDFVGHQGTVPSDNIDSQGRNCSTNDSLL
# Arr AP2 block: human beta-arrestin and AP2 interaction inhibition | inhibition, % at 10 µM | 340,000 compounds, 0.31% hits | FITC-arrestin peptide / GST-AP2 beads, flow cytometry; AP2 beta2 appendage carries R879A mutation | AID 504490;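 active = inhibition above a set limit, near 3 SD of compounds lacking own fluorescence, cut at about 54% in these data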;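 note: plate controls were DMSO wells for no effect and 5 µM unlabelled arrestin peptide for full effect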
#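 system = GST-tagged AP2 beta2-adaptin appendage (R879A) on 4 µm glutathione beads | reagent = FITC-labelled arrestin peptide probe, 50 nM final | schedule = compound with beads 12 min RT, then probe 1 h RT | signal = HyperCyt-sampled flow cytometry, FL1 channel, ex 488/em 535 nm | read-out = percent response from loss of bead-bound FITC fluorescence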
# NTR1 ag: agonists of human neurotensin receptor NTR1. 330,000 compounds, 0.17% hits. NTR1-U2OS beta-arrestin-GFP spot imaging, agonist mode. P30989. activation, % at 20 µM. AID 493036;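 active = activation at or above 40% of the spot to cytoplasm intensity ratio, with at least 20 cells analyzed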;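 note: 0% = DMSO without peptide and 100% = 100 nM NTR1 peptide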
# GRK2 inh: inhibitors of human GRK2 displacing RNA aptamer; P25098; bead flow cytometry, FAM-aptamer displacement from GRK2; inhibition of aptamer binding, % at 10 µM; 330,000 compounds, 0.59% hits;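 active = inhibition of aptamer binding above 40%, roughly 3 SD of noise, on plates passing a quality check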;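 note: median bead fluorescence of bound FAM aptamer so fluorescent compounds give negative values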
# Hep lipid drop: hepatic lipid droplet formation modulation | AML12 mouse hepatocytes, oleate lipid droplets, BODIPY imaging | inhibition, % at 6.5 µM | 240,000 compounds, 0.4% hits | AID 1656;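 active = lipid droplet intensity inhibited by at least 50%, with more than 500 cells counted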
#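 Assay system: AML12 mouse liver cells | Compound: 6.5 µM single-point dosing | Schedule: Overnight exposure | Technique: Fluorescence imaging, 20x objective, two fields per well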
# TAG inh: inhibitors of triacylglycerol accumulation | 230,000 compounds, 0.66% hits | inhibition, % at 12.5 µM | H9c2 cells, Nile Red lipid (TAG) fluorescence; cells loaded with 200 µM oleic acid | AID 651582;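 active = pattern-corrected inhibition of lipid staining of at least 50% with the nuclear-stain viability signal not falling by more than 50%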;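 note: 0% = DMSO wells and 100% = triacsin C control wells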
# Arr AP2 CP1: human beta-arrestin and AP2 interaction inhibition, cherry pick; shares compounds with Arr AP2 block; GST-AP2 beads, FITC arrestin peptide binding, flow cytometry; GST-fused beta2-adaptin appendage, R879A mutant; inhibition, % at 10 µM; 1,300 compounds, 2% hits; AID 504908;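 active = inhibition above a set limit, roughly 3 SD of non-fluorescent compound noise, cut at about 38% in these data; inactive = inhibition at or below that limit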;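 note: loss of bead fluorescence from 50 nM FITC arrestin peptide bound to appendage; 0% = negative control wells and 100% = excess unlabelled arrestin peptide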
# GST GSH counter: counter-screen for beta-arrestin AP2 inhibitors: GST-GSH bead binding. GST-fluorescein binding to GSH beads, fluorescence. 1,300 compounds, 2% hits. inhibition, % at 10 µM. shares compounds with Arr AP2 block. AID 588338;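 active = inhibition above 50%, about 3 SD of the inhibition seen with non-fluorescent compounds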;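 note: fluorescein maleimide labelled GST captured on 4 micron glutathione beads; higher means more loss of bead fluorescence from quenching or blocked binding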
# An asterisk follows results filed as active; . = no result shown. Most compounds without a hit are left out; they make up all but 2% or so of the library.
SMILES,Beta2AR agonist,Arr AP2 block,NTR1 ag,GRK2 inh,Hep lipid drop,TAG inh,Arr AP2 CP1,GST GSH counter
CC(OC(=O)CNC(=O)C1CCCCC1)C(=O)NCc1ccccc1 (configuration not stated),-2.6,-9.8,5.9,0.0,.,-1.1,.,.
CCC(=O)Nc1ccc(C(=O)CSc2nnc(-c3ccccc3F)n2C2CC2)cc1,-12.3,0.7,2.4,0.0,15.4,.,.,.
O=C(CCC(=O)N1CCN(S(=O)(=O)c2ccc(Cl)cc2)CC1)NCc1ccccc1,4.2,58.0*,2.6,0.0,6.8,.,10.1,-0.8
COc1ccc(N=C/C=C2\C=C(c3ccccc3)OC(C)(C)O2)cc1,29.0,-6.3,4.8,0.0,-5.6,-8.0,.,.
CCOc1ccc(NC(=O)CC2C(=O)N(c3ccc(OC)cc3)C(=O)N2CCc2ccc(OC)c(OC)c2)cc1 (configuration not stated),18.8,55.8*,0.2,5.0,6.9,.,0.2,-0.7
COc1ccccc1CN1CC(C(=O)NCc2ccc(C)c(F)c2)CCC1=O (configuration not stated),-6.2,22.0,-0.9,0.0,-13.0,.,-7.6,-1.5
Cc1cnc(C(=O)Nc2ccc(OC(F)(F)F)cc2)cn1,3.6,55.3*,0.3,0.0,-7.7,.,4.9,-15.6
Oc1[nH]c(N=C2N=c3ccccc3=N2)c2ccccc12,-10.8,-2.0,.,2.0,-10.6,.,.,.
COc1ccccc1C(O)P(=O)(OC1CCCCC1)OC1CCCCC1 (configuration not stated),3.6,54.7*,-0.5,3.0,-18.5,8.6,-8.7,-3.9
CCOC(=O)C1=C(COC(=O)CCOc2ccccc2)NC(=O)NC1C (configuration not stated),4.8,-8.2,0.3,0.0,.,-29.8,-10.0,-10.7
Cn1nc(C(=O)OCC(=O)c2ccc(Br)cc2)c2ccccc2c1=O,-4.6,-9.6,-2.0,0.0,.,-20.3,.,.
Cc1ccc(CSc2nnc(-c3ccncc3)n2C)cc1,-1.0,1.9,-2.5,3.0,-7.0,-6.4,.,.
COc1cc(C(=O)OCCNC(=O)c2cccnc2)cc(OC)c1OC,10.6,58.3*,-1.7,1.0,.,-8.5,-2.8,-12.3
CC1CC(C)CN(CCCNC(=O)c2cc3c(=O)[nH]c4ccccc4c3n2C)C1 (configuration not stated),-0.8,60.3*,-0.8,0.0,-1.9,-5.1,-8.3,-12.0
Cc1ccc(C(=O)OCC(=O)N2CCCC2)cc1,1.8,63.7*,-2.3,4.0,0.4,.,6.5,-1.2
CCO[C@H]1OC(C(=O)Nc2ccccc2)=C[C@@H](c2cn(C(C)=O)c3ccccc23)[C@@H]1CCCO,-14.3,15.6,3.2,.,7.3,17.0,.,.
CCOC(=O)C1=C(COC(=O)CCOc2cc(C)ccc2C)NC(=O)NC1C (configuration not stated),-2.1,-5.8,-0.5,0.0,.,-5.4,-2.5,-8.7
C[C@@H]1CN([C@@H](C)CO)C(=O)CCCn2cc(nn2)CO[C@H]1CN(C)C(=O)c1ccc2ccn(C)c2c1,.,.,.,.,.,-0.5,.,.
CC(=O)Nc1cc(-c2ccc(C(=O)NC3CC3)cc2)cn2c(-c3ccc(F)c(Cl)c3)cnc12,.,.,.,.,.,7.9,.,.
CN(Cc1nccs1)C(=O)C1CCC(=O)N(CCCc2ccccc2)C1 (configuration not stated),6.4,57.2*,0.5,.,1.8,.,-2.9,-1.9
CCN(CCCNC(=O)c1nn(C)c2c1CS(=O)(=O)c1ccccc1-2)Cc1ccccc1,1.0,32.4,-0.2,0.0,-2.0,.,.,.
O=C(NCCCN1CCN(c2cccc(Cl)c2)CC1)C1CCC(=O)N1Cc1ccccc1Cl (configuration not stated),-3.3,4.4,.,.,.,4.6,5.8,-10.6
COc1cc2c(cc1NC(=O)CN(C)Cc1cccc(OC)c1OC)oc1ccccc12,8.3,-7.0,4.7,0.0,-61.1,.,-1.5,1.0
CC(=O)Nc1cccc(-n2nnc(SCC(N)=O)n2)c1,3.9,39.4,-0.9,0.0,3.3,-2.5,.,.
CCN1C[C@@H]2[C@@H]3C(=O)N(C)C(=O)[C@@H]3[C@](C)(C1=O)N2C(=O)c1ccc(C)cc1,-0.8,4.9,.,.,.,-2.4,.,.
SMILES,Beta2AR agonist,Arr AP2 block,NTR1 ag,GRK2 inh,Hep lipid drop,TAG inh,Arr AP2 CP1,GST GSH counter
Cc1ccc2nc(SCC(=O)Nc3ccc(Br)cc3)nc(=O)n2c1,9.5,55.8*,1.3,1.0,.,-4.9,-10.0,-0.7
O=C(OCc1nc2ccsc2c(=O)[nH]1)c1ccc(Cl)s1,-4.6,-1.2,-0.9,0.0,.,-10.4,.,.
CCOC(=O)n1c(O)c(N=NC(N)=S)c2cc(C)ccc21,-1.2,54.2*,-0.3,0.0,-3.3,-3.3,-9.9,1.9
C[C@]12CC[C@H](O)CC1=C[C@H](O)C1C2CC[C@@]2(C)C1CC[C@@]2(O)C#Cc1ccc(CN)cc1 (some centres not stated),-0.3,17.8,.,.,.,10.5,.,.
CCN(CC)Cc1c(O)ccc2c(=O)c(Oc3ccccc3OC)coc12,2.2,56.2*,0.8,0.0,.,8.8,6.9,-5.9
COC(=O)c1ccc(N=c2sc(C(=O)OC)cc(=O)n2C)cc1,8.2,-1.3,.,.,8.1,6.8,.,.
O=C(O)CCC(=O)NNC(=O)c1cccc(Br)c1,3.9,58.3*,0.4,0.0,4.5,.,0.3,-5.5
CCOC(=O)C1=C(COC(=O)CSc2ccc(C)cc2C)NC(=O)NC1C (configuration not stated),0.5,-5.8,0.5,.,.,-6.9,.,.
COc1ccc(-c2cc(C(=O)Nc3c(C)n(C)n(-c4ccccc4)c3=O)c3ccccc3n2)cc1OC,1.3,56.5*,2.4,1.0,1.2,.,-9.7,-2.9
O=C(Nc1cc([N+](=O)[O-])c2[nH]c(=O)c3ccccc3c2c1)C(F)(F)F,-11.3,16.8,.,.,.,-1.3,.,.
Cc1ccc(C)c(NC(=O)C2(C)CCCN2C(=O)C(C)C)c1 (configuration not stated),.,.,.,.,.,-6.0,.,.
CCOc1ccc(OCCC(=O)Nc2ccc3c(c2)OCO3)cc1,4.0,3.4,1.7,0.0,.,-15.6,-0.6,-2.7
CC(C)N(C(=O)[C@H]1C[C@H](CC(=O)NCc2ccco2)C(=O)N2CCc3c([nH]c4cc(-c5ccco5)ccc34)[C@]12C)C(C)C,3.2,60.2*,8.9,3.0,.,7.4,-9.1,-1.4
COc1ccc(C)cc1N(C(=O)c1snc(C(N)=O)c1N)C(C(=O)NC1CCCCC1)c1ccc(C)o1 (configuration not stated),-8.0,72.0*,8.2,.,-7.7,.,2.3,-1.5
Cc1c(C(=O)c2ccc(F)cc2F)c2ccccn2c1CCC#N,-12.2,61.8*,-1.0,3.0,-39.7,.,2.8,-4.6
O=C(COc1coc(CN2CCc3ccccc3C2)cc1=O)Nc1ccccc1F,2.1,65.3*,4.5,0.0,.,-13.0,-10.0,10.1
O=C(/C=C/c1ccco1)NC(=S)Nc1ccc(C(=O)O)cc1,-1.0,40.2,0.1,0.0,.,.,.,.

# Screens as filed in PubChem BioAssay.
